Test results published in ChEMBL document CHEMBL1140164, “Isosorbide-2-carbamate esters: potent and selective butyrylcholinesterase inhibitors” (J Med Chem, 2008).
Activity calls are given as the source filed them. No cut-off for these calls is given here.

Experiments:
Cholinesterase [1] = molecular target: T1, Cholinesterase (Homo sapiens, UniProt P06276); experiment: Inhibition of human plasma BuchE by Ellman's method; format: cell-free
Cholinesterase [2] = molecular target: T1, Cholinesterase; experiment: Inhibition of human plasma BuchE at 100 uM by Ellman's method; format: cell-free
Method in brief: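 Ellman assay using human plasma (or purified plasma BuChE) in phosphate buffer pH 8.0 with DTNB (0.5 mM solution); 30 min enzyme–inhibitor preincubation, then BTCI (0.5 mM solution) added and rate read at 405 nm over 5 min. Percent inhibition determined at 100 µM inhibitor; triplicate.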

[3] = Selectivity ratio of IC50 for electric eel AchE to IC50 for human plasma BuchE
[4] = molecular target: Acetylcholinesterase (Electrophorus electricus) (UniProt O42275); experiment: Inhibition of electric eel AchE at 100 uM by Ellman's method
Sequence of Acetylcholinesterase (Electrophorus electricus) (O42275 24-633 limits assumed): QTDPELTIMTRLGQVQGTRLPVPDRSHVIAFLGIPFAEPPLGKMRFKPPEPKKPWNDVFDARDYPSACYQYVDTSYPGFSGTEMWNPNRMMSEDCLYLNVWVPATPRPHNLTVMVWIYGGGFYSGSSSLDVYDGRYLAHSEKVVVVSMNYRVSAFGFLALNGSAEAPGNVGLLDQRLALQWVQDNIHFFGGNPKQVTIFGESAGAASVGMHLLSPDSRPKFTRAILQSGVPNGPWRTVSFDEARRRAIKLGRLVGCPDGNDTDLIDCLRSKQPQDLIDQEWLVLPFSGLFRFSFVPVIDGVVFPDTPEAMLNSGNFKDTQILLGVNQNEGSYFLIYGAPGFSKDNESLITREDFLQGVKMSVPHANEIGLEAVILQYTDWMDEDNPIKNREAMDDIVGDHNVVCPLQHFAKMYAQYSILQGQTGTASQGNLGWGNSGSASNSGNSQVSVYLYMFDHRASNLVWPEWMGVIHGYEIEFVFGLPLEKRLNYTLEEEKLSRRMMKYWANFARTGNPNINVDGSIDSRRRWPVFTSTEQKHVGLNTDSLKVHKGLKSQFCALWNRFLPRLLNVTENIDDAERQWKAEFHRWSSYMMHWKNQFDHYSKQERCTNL
Method in brief: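 Ellman assay with electric eel AChE and ATCI as substrate, phosphate buffer pH 8.0, DTNB (0.5 mM solution). Enzyme and inhibitor incubated 30 min before substrate addition; absorbance read at 405 nm over 5 min. […] Triplicate.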

Cholinesterase [5] = molecular target: T1, Cholinesterase; experiment: Inhibition of human plasma BuchE after 60 mins by carbamylation assay; format: cell-free
Method in brief: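 Purified human plasma BuChE (1.2 × 10^-3 mg/mL) preincubated with inhibitor in buffer in a cuvette for up to 60 min, readings at 0, 5, 10, 20, 30, 40, 50, 60 min; DTNB 0.3 mM and substrate then added, reaction followed at 412 nm for 5 min.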

Acetylcholinesterase [6] = molecular target: Acetylcholinesterase (Electrophorus electricus, UniProt O42275); experiment: Inhibition of electric eel AchE by Ellman's method
Sequence of Acetylcholinesterase (Electrophorus electricus, UniProt O42275) (O42275 whole entry): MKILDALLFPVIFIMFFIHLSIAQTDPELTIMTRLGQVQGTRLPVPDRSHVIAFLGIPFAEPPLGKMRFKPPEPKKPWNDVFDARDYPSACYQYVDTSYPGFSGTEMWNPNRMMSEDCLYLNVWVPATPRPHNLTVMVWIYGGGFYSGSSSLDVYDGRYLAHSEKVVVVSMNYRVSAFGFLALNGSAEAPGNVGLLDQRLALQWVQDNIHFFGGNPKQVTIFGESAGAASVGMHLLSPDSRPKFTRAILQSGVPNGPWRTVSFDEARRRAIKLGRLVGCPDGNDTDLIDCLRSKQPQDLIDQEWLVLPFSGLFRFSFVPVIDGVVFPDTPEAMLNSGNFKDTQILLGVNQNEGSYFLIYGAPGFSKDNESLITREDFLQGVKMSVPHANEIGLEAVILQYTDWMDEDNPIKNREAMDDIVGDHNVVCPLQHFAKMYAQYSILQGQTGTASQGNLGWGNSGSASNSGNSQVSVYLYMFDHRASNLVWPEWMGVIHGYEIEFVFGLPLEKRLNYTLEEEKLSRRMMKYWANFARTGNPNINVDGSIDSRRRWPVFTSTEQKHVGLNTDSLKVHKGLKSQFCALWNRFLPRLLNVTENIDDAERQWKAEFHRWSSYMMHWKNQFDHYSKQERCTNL

Plasma = experiment: Stability in 50% human plasma assessed as drug hydrolysis at 10 to 100 uM by HPLC; format: ADME, cell-free
Method in brief: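 Pooled citrated human venous plasma diluted with pH 7.4 phosphate buffer to 50%, showing normal adult BuChE activity. Compound added in acetonitrile and incubated at 37 °C. Aliquots taken at intervals, quenched in 2% ZnSO4·7H2O in MeCN-H2O (1:1) plus acetonitrile, vortexed and centrifuged. Supernatant analysed by reversed-phase HPLC with a gradient of pH 2.5 phosphate buffer:acetonitrile, 50:50 to 20:80 over 20 min.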

Acetylcholinesterase [7] = molecular target: Acetylcholinesterase (Homo sapiens, UniProt P22303); experiment: Inhibition of human erythrocyte AchE by Ellman's method
Sequence of Acetylcholinesterase (Homo sapiens, UniProt P22303) (P22303 whole entry): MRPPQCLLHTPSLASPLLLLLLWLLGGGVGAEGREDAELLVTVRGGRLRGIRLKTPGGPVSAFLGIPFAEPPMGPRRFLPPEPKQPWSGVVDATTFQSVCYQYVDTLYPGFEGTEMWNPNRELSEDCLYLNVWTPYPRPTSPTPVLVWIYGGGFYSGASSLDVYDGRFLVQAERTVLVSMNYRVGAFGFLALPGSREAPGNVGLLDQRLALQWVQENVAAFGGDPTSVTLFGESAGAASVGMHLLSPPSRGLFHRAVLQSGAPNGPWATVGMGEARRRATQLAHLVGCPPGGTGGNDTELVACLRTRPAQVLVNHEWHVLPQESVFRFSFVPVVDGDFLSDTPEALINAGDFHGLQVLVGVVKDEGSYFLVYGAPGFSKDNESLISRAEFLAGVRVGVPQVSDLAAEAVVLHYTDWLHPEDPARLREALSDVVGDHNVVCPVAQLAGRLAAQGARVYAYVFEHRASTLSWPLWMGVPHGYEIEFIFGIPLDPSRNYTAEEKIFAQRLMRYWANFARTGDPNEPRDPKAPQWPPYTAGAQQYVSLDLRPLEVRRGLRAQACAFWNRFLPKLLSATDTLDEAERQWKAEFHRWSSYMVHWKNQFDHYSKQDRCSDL

Cholinesterase [8] = molecular target: T1, Cholinesterase; experiment: Inhibition of human plasma BuchE using variable substrate levels by carbamylation assay; format: cell-free
Method in brief: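 Time-course carbamylation with purified human plasma BuChE (1.2 × 10^-3 mg/mL), fixed inhibitor concentration, substrate varied 0.5-10 mM; preincubation sampled at 0-60 min intervals, then DTNB 0.3 mM plus substrate added and read at 412 nm for 5 min. Data plotted as ln E/E_T versus time.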

Homo sapiens = species: Homo sapiens; experiment: Selectivity ratio of IC50 for human erythrocyte AchE to IC50 for human plasma BuchE
Cholinesterase [9] = molecular target: T1, Cholinesterase; experiment: Inhibition of human plasma BuchE in presence of edrophonium by carbamylation assay; format: cell-free
Method in brief: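 Carbamylation time course with purified human plasma BuChE (1.2 × 10^-3 mg/mL) and inhibitor at 1 mM in the presence of 5 mM edrophonium; activity sampled over 60 min preincubation, measured with DTNB 0.3 mM and substrate at 412 nm for 5 min.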

T1 sequence (P06276 whole entry): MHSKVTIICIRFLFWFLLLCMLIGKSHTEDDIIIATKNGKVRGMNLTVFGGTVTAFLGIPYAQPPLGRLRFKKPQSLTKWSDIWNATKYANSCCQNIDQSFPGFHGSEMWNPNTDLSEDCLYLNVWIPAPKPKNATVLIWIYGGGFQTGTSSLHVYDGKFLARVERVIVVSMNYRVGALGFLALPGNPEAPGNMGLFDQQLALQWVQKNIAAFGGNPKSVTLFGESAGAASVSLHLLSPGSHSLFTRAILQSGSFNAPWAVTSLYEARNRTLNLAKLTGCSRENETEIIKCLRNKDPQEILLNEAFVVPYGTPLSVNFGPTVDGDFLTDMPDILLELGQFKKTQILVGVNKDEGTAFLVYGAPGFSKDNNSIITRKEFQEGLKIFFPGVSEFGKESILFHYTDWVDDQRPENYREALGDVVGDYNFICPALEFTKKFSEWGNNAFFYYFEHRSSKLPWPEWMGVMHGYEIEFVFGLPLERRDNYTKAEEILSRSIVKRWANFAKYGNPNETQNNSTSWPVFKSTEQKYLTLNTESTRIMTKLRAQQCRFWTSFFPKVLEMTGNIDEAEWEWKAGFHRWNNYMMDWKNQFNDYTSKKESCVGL

O=C(NCc1ccccc1)O[C@H]1CO[C@H]2[C@@H]1OC[C@H]2O[N+](=O)[O-]
IC50 (Cholinesterase [1]): 0.051 µM | inhibition (Cholinesterase [2]): 96% | Ratio IC50 [3]: > 2000 | inhibition [4]: 35% | IC50 (Cholinesterase [5]): 0.0036 µM

Cc1ccc(S(=O)(=O)C(=O)O[C@@H]2CO[C@H]3[C@@H]2OC[C@@H]3OC(=O)NCc2ccccc2)cc1
inhibition (Cholinesterase [2]): 25% | inhibition [4]: 66%

O=C(NCc1ccccc1)O[C@H]1CO[C@H]2[C@@H]1OC[C@H]2OC(=O)c1cccc2ccccc12
IC50 (Cholinesterase [1]): 0.028 µM | inhibition (Cholinesterase [2]): 99% | Ratio IC50 [3]: 1340 | inhibition [4]: 86% | IC50 (Acetylcholinesterase [6]): 37.6 µM

CNC(=O)O[C@H]1CO[C@H]2[C@@H]1OC[C@H]2OC(=O)c1ccccc1
IC50 (Cholinesterase [1]): 0.669 µM | inhibition (Cholinesterase [2]): 93% | Ratio IC50 [3]: 150 | inhibition [4]: 54%

CCCNC(=O)O[C@H]1CO[C@H]2[C@@H]1OC[C@H]2O[N+](=O)[O-]
IC50 (Cholinesterase [1]): 0.639 µM | inhibition (Cholinesterase [2]): 93% | Ratio IC50 [3]: 2380 | inhibition [4]: 1% | IC50 (Acetylcholinesterase [6]): 1520 µM

CCNC(=O)O[C@H]1CO[C@H]2[C@@H]1OC[C@H]2O[N+](=O)[O-]
IC50 (Cholinesterase [1]): 3.9 µM | inhibition (Cholinesterase [2]): 73% | inhibition [4]: 1%

O=C(NCc1ccccc1)O[C@H]1CO[C@H]2[C@@H]1OC[C@H]2OC(=O)c1ccccc1
IC50 (Cholinesterase [1]): 0.0043 µM | Stability (Plasma): Stable | inhibition (Cholinesterase [2]): 99% | IC50 (Acetylcholinesterase [7]): 221 µM | Activity (Cholinesterase [8]): Dose-dependent effect | Ratio IC50 [3]: 63300 | Ratio IC50 (Homo sapiens): 51000 | inhibition [4]: 21% | Activity (Cholinesterase [9]): inactive | IC50 (Acetylcholinesterase [6]): 273 µM

O=C(NCc1ccccc1)O[C@H]1CO[C@H]2[C@@H]1OC[C@H]2OC(=O)c1cccnc1
IC50 (Cholinesterase [1]): 0.057 µM | inhibition (Cholinesterase [2]): 99% | Ratio IC50 [3]: 1750 | inhibition [4]: 33%

O=C(NCc1ccccc1)O[C@H]1CO[C@H]2[C@@H]1OC[C@H]2O
IC50 (Cholinesterase [1]): 3.7 µM | inhibition (Cholinesterase [2]): 95% | Ratio IC50 [3]: > 27 | inhibition [4]: 15%

O=C(NC1CCCCC1)O[C@H]1CO[C@H]2[C@@H]1OC[C@H]2O[N+](=O)[O-]
IC50 (Cholinesterase [1]): 2.5 µM | inhibition (Cholinesterase [2]): 99% | Ratio IC50 [3]: > 40 | inhibition [4]: 30%

O=C(Nc1ccc(Cl)c(Cl)c1)O[C@H]1CO[C@H]2[C@@H]1OC[C@H]2O[N+](=O)[O-]
inhibition (Cholinesterase [2]): 28% | inhibition [4]: 78% | IC50 (Acetylcholinesterase [6]): 9.9 µM

C=CC[N+](C)(C)c1ccc(CCC(=O)CCc2ccc([N+](C)(C)CC=C)cc2)cc1
IC50 (Acetylcholinesterase [6]): 0.063 µM

CC(C)NP(=O)(NC(C)C)OP(=O)(NC(C)C)NC(C)C [TETRAISOPROPYL PYROPHOSPHORAMIDE]
IC50 (Acetylcholinesterase [6]): 2.5 µM

O=C(NCc1ccccc1)O[C@H]1CO[C@H]2[C@@H]1OC[C@H]2OC(=O)c1ccncc1
IC50 (Cholinesterase [1]): 0.088 µM | inhibition (Cholinesterase [2]): 97% | inhibition [4]: 24%

O=C(/C=C/c1ccc(O)cc1)O[C@@H]1CO[C@H]2[C@@H]1OC[C@@H]2OC(=O)NCc1ccccc1
IC50 (Cholinesterase [1]): 0.073 µM | inhibition (Cholinesterase [2]): 100% | Ratio IC50 [3]: 821 | inhibition [4]: 81% | IC50 (Acetylcholinesterase [6]): 60.4 µM

O=C(NCc1ccccc1)O[C@H]1CO[C@H]2[C@@H]1OC[C@H]2OC(=O)C1CCCC1
IC50 (Cholinesterase [1]): 0.006 µM | inhibition (Cholinesterase [2]): 99% | Ratio IC50 [3]: 9380 | inhibition [4]: 88% | IC50 (Acetylcholinesterase [6]): 56.3 µM

CNC(=O)O[C@H]1CO[C@H]2[C@@H]1OC[C@H]2O[N+](=O)[O-]
IC50 (Cholinesterase [1]): 5.1 µM | inhibition (Cholinesterase [2]): 82% | inhibition [4]: 67% | IC50 (Acetylcholinesterase [6]): 17.2 µM

O=C(NCc1ccccc1)O[C@H]1CO[C@H]2[C@@H]1OC[C@H]2OC(=O)C1CC1
IC50 (Cholinesterase [1]): 0.334 µM | inhibition (Cholinesterase [2]): 97% | Ratio IC50 [3]: 300 | inhibition [4]: 55%

O=C(Nc1cccc(Cl)c1)O[C@H]1CO[C@H]2[C@@H]1OC[C@H]2O[N+](=O)[O-]
inhibition (Cholinesterase [2]): 11% | inhibition [4]: 24%

O=C(Nc1ccccc1Cl)O[C@H]1CO[C@H]2[C@@H]1OC[C@H]2O[N+](=O)[O-]
inhibition (Cholinesterase [2]): 11% | inhibition [4]: 24%

CCCCC(=O)O[C@@H]1CO[C@H]2[C@@H]1OC[C@@H]2OC(=O)NCc1ccccc1
IC50 (Cholinesterase [1]): 0.7 µM | inhibition (Cholinesterase [2]): 95% | Ratio IC50 [3]: > 142 | inhibition [4]: 4%

O=C(Nc1cccc(C(F)(F)F)c1)O[C@H]1CO[C@H]2[C@@H]1OC[C@H]2O[N+](=O)[O-]
inhibition (Cholinesterase [2]): 10% | inhibition [4]: 12%

CS(=O)(=O)OC(=O)O[C@@H]1CO[C@H]2[C@@H]1OC[C@@H]2OC(=O)NCc1ccccc1
inhibition (Cholinesterase [2]): 9.8% | inhibition [4]: 3%

O=C(Nc1ccccc1)O[C@H]1CO[C@H]2[C@@H]1OC[C@H]2O[N+](=O)[O-]
inhibition (Cholinesterase [2]): 37% | inhibition [4]: 23%

O=C(NCc1ccccc1)O[C@H]1CO[C@H]2[C@@H]1OC[C@H]2OC(=O)c1ccc(-c2ccccc2)cc1
IC50 (Cholinesterase [1]): 0.012 µM | inhibition (Cholinesterase [2]): 99% | Ratio IC50 [3]: 4190 | inhibition [4]: 89% | IC50 (Acetylcholinesterase [6]): 51.6 µM

CCCCCCc1ccc(C(=O)O[C@@H]2CO[C@H]3[C@@H]2OC[C@@H]3OC(=O)NCc2ccccc2)cc1
IC50 (Cholinesterase [1]): 2.8 µM

CCCCNC(=O)O[C@H]1CO[C@H]2[C@@H]1OC[C@H]2O[N+](=O)[O-]
IC50 (Cholinesterase [1]): 0.894 µM | inhibition (Cholinesterase [2]): 92% | Ratio IC50 [3]: 1610 | inhibition [4]: 32% | IC50 (Acetylcholinesterase [6]): 1440 µM

O=C(/C=C/c1ccccc1)O[C@@H]1CO[C@H]2[C@@H]1OC[C@@H]2OC(=O)NCc1ccccc1
IC50 (Cholinesterase [1]): 0.137 µM | inhibition (Cholinesterase [2]): 96% | Ratio IC50 [3]: 729 | inhibition [4]: 82% | IC50 (Acetylcholinesterase [6]): 55.9 µM

O=C(NCc1ccccc1)O[C@H]1CO[C@H]2[C@@H]1OC[C@H]2OC(=O)OS(=O)(=O)C(F)(F)F
IC50 (Cholinesterase [1]): 0.359 µM

CCC(C)NC(=O)O[C@H]1CO[C@H]2[C@@H]1OC[C@H]2OC(=O)c1ccccc1 (some centres not stated)
IC50 (Cholinesterase [1]): 0.072 µM | inhibition (Cholinesterase [2]): 99% | Ratio IC50 [3]: 1390 | inhibition [4]: 31%

CCC(=O)O[C@@H]1CO[C@H]2[C@@H]1OC[C@@H]2OC(=O)NCc1ccccc1
IC50 (Cholinesterase [1]): 0.98 µM | inhibition (Cholinesterase [2]): 97% | Ratio IC50 [3]: > 100 | inhibition [4]: 5%

CC(=O)O[C@@H]1CO[C@H]2[C@@H]1OC[C@@H]2OC(=O)NCc1ccccc1
IC50 (Cholinesterase [1]): 4.1 µM | inhibition (Cholinesterase [2]): 97% | Ratio IC50 [3]: > 25 | inhibition [4]: 12%

O=C(NCc1ccccc1)O[C@H]1CO[C@H]2[C@@H]1OC[C@H]2OC(=O)c1ccc2ccccc2c1
IC50 (Cholinesterase [1]): 0.032 µM | inhibition (Cholinesterase [2]): 100% | Ratio IC50 [3]: 1370 | inhibition [4]: 80% | IC50 (Acetylcholinesterase [6]): 43.4 µM

O=C(Nc1ccc(Cl)c(Cl)c1)O[C@H]1CO[C@H]2[C@@H]1OC[C@H]2OC(=O)c1ccccc1
inhibition (Cholinesterase [2]): 38% | inhibition [4]: 70%
